Active and inactive are the calls of the source. The calls are words filed in the database; no cut-off is given here.

One data set relates to A-431. Description: Cytotoxicity against human A431 cells. It counts as functional, cell-based.
Data set [1] is described as follows: Inhibition of bovine brain tubulin assembly preincubated for 15 mins followed by GTP addition measured for 20 mins by spectrophotometric method. More on the design: species or system Bos taurus.
The next data set concerns Chorioallantoic membrane. Description: Antiangiogenic activity in Leghorn chicken egg chorioallantoic membrane assessed as inhibition of human VEGF-165/bFGF-induced blood vessels formation measured after 40 hrs by microscopic method. It counts as functional, tissue-based. The conditions noted are these: Gallus gallus.
In a further data set the test system is HeLa. Briefly: Growth inhibition of human HeLa cells measured after 96 hrs by sulforhodamine B assay. It counts as functional, cell-based. The gist of the method:
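Exposed 96 h to varying compound concentrations in 0.5% DMSO. Cell protein measured by sulforhodamine B; IC50 = concentration halving the increase in cell protein versus untreated cultures.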

Data set [2] concerns 4T1. Briefly: Antitumor activity against luciferase/GFP-tagged mouse 4T1 cells implanted in Balb/CJ mouse assessed as reduction in primary tumor growth at 1 mg/kg, ip administered once in a week. It counts as functional, organism-based.
Another data set concerns Mus musculus. Briefly: Toxicity in Balb/cJ mouse implanted with luciferase/GFP-tagged mouse 4T1 cells assessed as body weight gain at 1 mg/kg, ip administered once weekly measured at day 40 post dose. It is filed as organism-based. To be noted: in vivo.
Data set [3] is described as follows: Toxicity in Balb/cJ mouse assessed as body weight loss administered once weekly measured every 2 days during compound dosing. The conditions noted are these: in vivo. In a few lines:
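Female BALB/cJ mice, 8 weeks old, carrying orthotopic 4T1-Luc2-GFP allografts (7,500 cells in mammary fat pad #4). IP dosing at 1 mg/kg once weekly began one week after implantation, in 5% Pharmasolve/5% Solutol HS in normal saline. Body weight was reported as percent change at day 40 from starting weight, vs untreated controls, n = 9–10, by one-way ANOVA.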

Data set [4] deals with 4T1. Briefly: Antitumor activity against luciferase/GFP-tagged mouse 4T1 cells implanted in Balb/cJ mouse assessed as reduction in lung metastasis at 1 mg/kg, ip administered once weekly by fluorescence microscopic method. It is filed as functional, organism-based. In a few lines: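 Orthotopic 4T1-Luc2-GFP allograft in the mammary fat pad of female BALB/cJ mice; IP treatment in 5% Pharmasolve/5% Solutol HS in saline began one week after implantation. At study end, lungs were excised from mice euthanized under isoflurane and imaged with a GFP-filter fluorescence dissecting microscope; GFP-positive metastases per lung counted. n = 9-10.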

For `COc1ccc(Nc2nc(C)nc3c(Cc4ccccc4)cn(C)c23)cc1`, the IC50 in the data set with A-431 is 2.3 µM; in data set [1] it was above 20 µM; in the data set with Chorioallantoic membrane it was 8.7 µM.
`COc1ccc2c(c1)CCCN2c1nc(C)nc2c(Cc3ccccc3)cn(C)c12`: 0.06 µM corresponded to half-maximal inhibition with HeLa (IC50).
The compound `COc1ccc2c(c1)CCCN2c1nc(N)nc2c(Cc3ccccc3)c[nH]c12` had an IC50 in data set [1] of 13 µM.
`COc1cccc2c1C(=O)c1c(O)c3c(c(O)c1C2=O)C[C@@](O)(C(=O)CO)C[C@@H]3O[C@H]1C[C@H](N)[C@H](O)[C@H](C)O1` [DOXORUBICIN]: the outcome with 4T1 [2] was inactive. For the same compound, the Activity entry in the data set with Mus musculus is given as “Toxic”. Also, the MTD at 48 h in data set [3] came out at 1 mg/kg. Also, the result in the data set on 4T1 [4] was Active.

By IC50 is commonly meant the concentration at which inhibition is half-maximal.

For the origin of these results see ChEMBL document CHEMBL3997769, “Discovery and preclinical evaluation of 7-benzyl-N-(substituted)-pyrrolo[3,2-d]pyrimidin-4-amines as single agents with microtubule targeting effects along with triple-acting angiokinase inhibition as antitumor agents” (Bioorg Med Chem, 2017).
